Experiment [1] deals with Mu-type opioid receptor (Cavia porcellus, UniProt P97266). Description: Functional bioactivity against mu opioid receptor in guinea-pig ileum. Format: tissue-based. The gist of the method: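 Myenteric plexus-longitudinal muscle from male guinea pig ileum, field-stimulated with supramaximal bipolar rectangular pulses. Agonist read-out is inhibition of the electrically evoked twitch, referenced to dermorphin, with IC50 taken from dose-response curves. For antagonism, compound is added 5 min before dermorphin, and pA2 comes from Schild plot. At least six experiments on fresh tissue; mean ± SE.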

Experiment [2] concerns the target Delta-type opioid receptor (Mus musculus, UniProt P32300). The experiment can be described thus: (§1) Functional bioactivity against delta opioid receptor in mouse vas deferens. The format is tissue-based. The method in brief: (§2)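 MVD strips field-stimulated with supramaximal bipolar rectangular pulses. Agonist read-out is inhibition of the electrically evoked twitch, referenced to deltorphin C, with IC50 taken from dose-response curves. For antagonism, compound is added 5 min before deltorphin C, and pA2 comes from Schild plot of the rightward curve shift. At least six experiments on fresh tissue; mean ± SE.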

Experiment [3] concerns the target Mu-type opioid receptor (Rattus norvegicus, UniProt P33535). Description: Displacement of [3H]DAMGO from rat mu opioid receptor in brain P2 synaptosomes. The format is subcellular. The method in brief: (§3)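 Rat brain synaptosome (P2) membranes, preincubated to remove endogenous opioid peptides, stored at -80 °C in buffered 20% glycerol. Five to eight ligand concentrations, each in duplicate, with independent repeats on different synaptosome preparations. Bound radioligand collected on glass fiber filters soaked in 0.1% polyethylenimine and washed thrice in ice-cold buffered BSA. Ki by Cheng-Prusoff; mean ± SE.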
Background: Displacement assays read how much labelled ligand stays bound in the presence of the test substance.

For experiment [4], the target named is Delta-type opioid receptor (Rattus norvegicus, UniProt P33533). The experiment can be described thus: Displacement of [3H]deltorphin C from rat delta opioid receptor in brain P2 synaptosomes. Format: subcellular. The gist of the method:
as §3

Experiment [5] has as its target Opioid receptors; mu & delta (Rattus norvegicus) (UniProt P33533+P33535). The experiment can be described thus: Selectivity for rat delta opioid receptor over mu opioid receptor. Format: protein assay.
In experiment [6] the target is Delta-type opioid receptor (Mus musculus) (UniProt P32300). Described as §1. Format: tissue-based. The method in brief:
as §2

Residues, ends and D or L forms follow the SMILES beside them.

Chain of Mu-type opioid receptor (Rattus norvegicus, UniProt P33535) (P33535 whole entry): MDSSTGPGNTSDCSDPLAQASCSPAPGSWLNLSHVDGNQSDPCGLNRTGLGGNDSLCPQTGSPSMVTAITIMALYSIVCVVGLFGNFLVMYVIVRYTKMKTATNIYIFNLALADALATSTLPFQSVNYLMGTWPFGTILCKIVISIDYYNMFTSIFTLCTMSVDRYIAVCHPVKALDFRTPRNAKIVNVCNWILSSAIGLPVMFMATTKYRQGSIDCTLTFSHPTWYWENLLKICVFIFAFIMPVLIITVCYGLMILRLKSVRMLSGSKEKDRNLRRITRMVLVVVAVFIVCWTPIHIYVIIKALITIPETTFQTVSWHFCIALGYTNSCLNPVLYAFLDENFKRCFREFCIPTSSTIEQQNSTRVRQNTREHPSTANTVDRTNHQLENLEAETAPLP
Chain of Delta-type opioid receptor (Rattus norvegicus, UniProt P33533) (P33533 whole entry): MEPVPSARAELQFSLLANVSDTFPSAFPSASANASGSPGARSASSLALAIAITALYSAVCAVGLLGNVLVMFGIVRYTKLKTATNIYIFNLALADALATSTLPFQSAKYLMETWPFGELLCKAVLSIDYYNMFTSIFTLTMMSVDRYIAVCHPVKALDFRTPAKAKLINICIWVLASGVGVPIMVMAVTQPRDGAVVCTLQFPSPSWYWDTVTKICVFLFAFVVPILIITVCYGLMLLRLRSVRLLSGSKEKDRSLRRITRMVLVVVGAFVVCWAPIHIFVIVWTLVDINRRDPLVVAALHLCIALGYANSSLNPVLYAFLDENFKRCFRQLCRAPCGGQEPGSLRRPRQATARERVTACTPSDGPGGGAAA
Chain of Delta-type opioid receptor (Mus musculus, UniProt P32300) (P32300 whole entry): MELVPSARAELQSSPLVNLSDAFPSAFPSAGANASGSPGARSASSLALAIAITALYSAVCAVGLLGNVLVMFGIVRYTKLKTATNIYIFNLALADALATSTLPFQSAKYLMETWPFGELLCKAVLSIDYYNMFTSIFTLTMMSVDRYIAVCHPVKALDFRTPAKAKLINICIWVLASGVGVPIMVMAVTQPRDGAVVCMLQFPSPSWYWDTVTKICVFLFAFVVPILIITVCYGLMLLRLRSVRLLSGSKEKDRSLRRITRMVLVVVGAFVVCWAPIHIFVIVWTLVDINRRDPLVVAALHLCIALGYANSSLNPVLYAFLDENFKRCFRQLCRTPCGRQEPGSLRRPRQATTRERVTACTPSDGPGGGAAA
Chain of Delta-type opioid receptor (Mus musculus) (P32300 whole entry): as above
Chain of Mu-type opioid receptor (Cavia porcellus, UniProt P97266) (P97266 whole entry): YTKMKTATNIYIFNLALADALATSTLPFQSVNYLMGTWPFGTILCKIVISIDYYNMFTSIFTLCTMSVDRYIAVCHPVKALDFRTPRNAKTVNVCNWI
Chain of Opioid receptors; mu & delta (Rattus norvegicus) (P33533 whole entry, looked up): as the sequence (P33533 whole entry) above
Chain of Opioid receptors; mu & delta (Rattus norvegicus) (P33535 whole entry, looked up): as the sequence (P33535 whole entry) above

As usually defined, the IC50 is the midpoint of a concentration-inhibition curve. As usually defined, the Ki is the equilibrium dissociation constant of an inhibitor or competing ligand from its target. In the case of `CN(C)c1ccc2cc3c(cc2c1)C(=O)N(C[C@H](NC(=O)[C@@H]1CCCN1C(=O)[C@@H](N)Cc1ccc(O)cc1)C(=O)N[C@@H](Cc1ccccc1)C(N)=O)C3=O`, the IC50 in experiment [1] stood at 389 nM; in experiment [2], 500 nM. Moreover, the Ki worked out at 3420 nM in experiment [3] and 839 nM in experiment [4].

Turning to `Cc1cc(O)cc(C)c1C[C@H](N)C(=O)N1Cc2ccccc2C[C@H]1C(=O)N[C@@H](CCC(=O)O)C(=O)N[C@@H](CN1C(=O)c2cc3ccc(N(C)C)cc3cc2C1=O)C(N)=O` (HELM PEPTIDE1{[Cc1cc(O)cc(C)c1C[C@H](N)C(=O)[*:2]].[Tic].E.[CN(C)c1ccc2cc3c(cc2c1)C(=O)N(C[C@H](N[*:1])C(=O)[*:2])C3=O].[am]}$$$$V2.0), the 50% inhibitory concentration (IC50) in experiment [1] was found to be 100 nM. Also, the inhibition constant (Ki) came out at 7880 nM in experiment [3] and 7.8 nM in experiment [4].

As for `CN(C)c1ccc2cc3c(cc2c1)C(=O)N(C[C@H](NC(=O)CCCCCNC(=O)[C@H](Cc1ccccc1)NC(=O)[C@H](Cc1ccccc1)NC(=O)[C@@H]1CCCN1C(=O)[C@@H](N)Cc1ccc(O)cc1)C(N)=O)C3=O` (HELM PEPTIDE1{Y.P.F.F.[O=C(CCCCCN[*:1])[*:2]].[CN(C)c1ccc2cc3c(cc2c1)C(=O)N(C[C@H](N[*:1])C(=O)[*:2])C3=O].[am]}$$$$V2.0), the figures for the IC50 in experiment [1] and in experiment [2] were 253 nM and 300 nM, respectively. Also, the values for the inhibition constant (Ki) in experiment [3] and in experiment [4] were 244 nM and 5940 nM, respectively.

As for `Cc1cc(O)cc(C)c1C[C@H](N)C(=O)N1Cc2ccccc2CC1C(=O)N[C@@H](CCC(=O)O)C(=O)NCCCCCC(=O)NC(CN1C(=O)c2cc3ccc(N(C)C)cc3cc2C1=O)C(N)=O` (some centres not stated), the Ratio Ki in experiment [5] came out at 261. The Activity result in experiment [6] (filed as antagonist) was “Antagonist”.

As for `Cc1cc(O)cc(C)c1C[C@H](N)C(=O)N1Cc2ccccc2C[C@H]1C(=O)N[C@@H](CCC(=O)O)C(=O)NCCCCCC(=O)N[C@@H](CN1C(=O)c2cc3ccc(N(C)C)cc3cc2C1=O)C(N)=O`, half-maximal inhibition in experiment [1] (IC50) required 244 nM. Besides, the inhibition constant Ki in experiment [3] worked out at 41.3 nM; in experiment [4], 0.158 nM.

In the case of `CN(C)c1ccc2cc3c(cc2c1)C(=O)N(CC(NC(=O)[C@@H]1CCCN1C(=O)[C@@H](N)Cc1ccc(O)cc1)C(=O)N[C@@H](Cc1ccccc1)C(N)=O)C3=O` (some centres not stated), the Ratio Ki in experiment [5] came out at 4.1. For the same compound, the max activation in experiment [6] was 22%. The Activity result in experiment [6] (filed as partial agonist) was “Partial agonist”.

Regarding `N[C@@H](Cc1ccc(O)cc1)C(=O)N1CCC[C@H]1C(=O)N[C@@H](Cc1ccccc1)C(=O)N[C@@H](Cc1ccccc1)C(=O)NCCCCC/N=C(S)/N=C1/C=CC(=C2c3ccc(O)cc3Oc3cc(O)ccc32)C(C(=O)O)=C1`, the concentration for half-maximal inhibition (IC50) in experiment [1] turned out to be 120 nM; in experiment [2], 200 nM. The same compound had a max activation in experiment [6] of 20%. Besides, in experiment [6] (filed as partial agonist), the Activity result is “Partial agonist”. Also, the values for the inhibition constant (Ki) in experiment [3] and in experiment [4] were 252 nM and 668 nM, respectively.

`CN(C)c1ccc2cc3c(cc2c1)C(=O)N(CC(NC(=O)CCCCCNC(=O)[C@H](Cc1ccccc1)NC(=O)[C@H](Cc1ccccc1)NC(=O)[C@@H]1CCCN1C(=O)[C@@H](N)Cc1ccc(O)cc1)C(N)=O)C3=O` (some centres not stated) (HELM PEPTIDE1{Y.P.F.F.[O=C(CCCCCN[*:1])[*:2]].[CN(C)c1ccc2cc3c(cc2c1)C(=O)N(CC(N[*:1])C(=O)[*:2])C3=O].[am]}$$$$V2.0) came in with a max activation in experiment [6] of 29%. In addition, the Activity result in experiment [6] (filed as partial agonist) is “Partial agonist”.

The record behind these values is ChEMBL document CHEMBL1148646, “6-N,N-dimethylamino-2,3-naphthalimide: a new environment-sensitive fluorescent probe in delta- and mu-selective opioid peptides” (J Med Chem, 2006).
